Activity calls are given as the source filed them. The calls are words filed in the database; no cut-off is given here.
Tests used:
[1] = biological target: T1, Proteinase-activated receptor 1 (Homo sapiens) (UniProt P25116); assay: Antagonist activity at PAR1 expressed in CHO cells assessed as inhibition of SFLLR-NH2-induced calcium release at 10 uM by FLIPR assay; assay type: functional, cell-based
T1 sequence (whole entry): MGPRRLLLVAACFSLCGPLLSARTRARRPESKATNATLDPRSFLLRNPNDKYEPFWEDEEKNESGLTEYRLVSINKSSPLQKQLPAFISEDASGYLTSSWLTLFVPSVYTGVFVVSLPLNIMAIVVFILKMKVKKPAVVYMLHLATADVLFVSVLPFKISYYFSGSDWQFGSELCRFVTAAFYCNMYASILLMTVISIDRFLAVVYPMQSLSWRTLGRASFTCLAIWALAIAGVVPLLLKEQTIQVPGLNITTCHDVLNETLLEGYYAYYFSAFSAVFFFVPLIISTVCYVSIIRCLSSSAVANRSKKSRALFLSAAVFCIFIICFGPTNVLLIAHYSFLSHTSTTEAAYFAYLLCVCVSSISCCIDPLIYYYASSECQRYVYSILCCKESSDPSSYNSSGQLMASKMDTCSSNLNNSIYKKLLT
How it was run: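 Calcium release triggered by 1 µM SFLLR-NH₂; test compound at 10 µM, read as % inhibition of the agonist response. Values are mean SEM of at least two independent determinations, each run in triplicate.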

[2] = biological target: T1, Proteinase-activated receptor 1 (Homo sapiens); assay: (§1) Antagonist activity at PAR1 expressed in CHO cells assessed as inhibition of SFLLR-NH2-induced calcium release by FLIPR assay; assay type: functional, cell-based
How it was run: (§2)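 Concentration-response study in the same calcium-release screen, with release induced by 1 µM SFLLR-NH₂. Used to separate partial from fully competitive antagonists; pA₂ was derived for full antagonists only.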

[3] = biological target: T2, Proteinase-activated receptor 1 (Homo sapiens, UniProt P25116); assay: as §1; assay type: functional, cell-based; settings: read-out: pA2 (converted); how it was run: as §2
T2 sequence (P25116 whole entry): T1 sequence (whole entry)

[4] = Antiaggregatory activity in human platelets assessed as inhibition of SFLLR-induced aggregation; assay type: functional, Platelet
[5] = system: Rattus norvegicus; assay: Antithrombotic activity in rat assessed as increase in occlusion time of arteriovenous shunt at 1.25 mg/kg, iv; assay type: functional
How it was run: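 Arteriovenous extracorporeal shunt in anesthetized rats, compound dosed at 1.25 mg/kg. Read-out is % increase of occlusion time.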

O=C(/C=C/c1ccccc1Cl)c1ccc(NC2CCCCC2)nc1
inhibition [1]: 97% | pA2 [2]: Active

O=C(/C=C\c1ccccc1Cl)N1CCC(Nc2ccc(F)cc2)C(F)C1 (stereo not drawn)
inhibition [1]: 85% | Kb [3]: 389 nM | pKb [4]: 4

Cc1cccc(-c2ccc(C(=O)/C=C/c3c(F)cccc3F)nc2)c1C
inhibition [1]: 40%

O=C(/C=C/c1c(F)cccc1F)c1ccc(N2CCCC2)nc1
inhibition [1]: 20%

O=C(/C=C\c1ccccc1Cl)N1CCC(N(Cc2ccc(F)cc2)Cc2ccccn2)C(F)C1 (stereo not drawn)
inhibition [1]: 23%

N#Cc1ccccc1/C=C/C(=O)N1CCC(N(Cc2ccc(F)cc2)Cc2ccccn2)C(F)C1 (stereo not drawn)
inhibition [1]: 33%

O=C(c1cc2c(F)cccc2s1)N1CCN(Cc2ccccc2)CC1
inhibition [1]: 4%

Cn1c(C(=O)N2CCN(Cc3ccccc3)CC2)cc2ccccc21
inhibition [1]: 11%

N#Cc1ccccc1/C=C/c1c(N2CCN(Cc3ccsc3)CC2)c(=O)c1=O
inhibition [1]: 97% | Kb [3]: 389 nM | pKb [4]: 4

O=C(c1cc2ccccc2o1)N1CCN(Cc2ccccc2)CC1
inhibition [1]: 1%

O=c1c(/C=C/c2ccccc2Cl)c(N2CCN(Cc3ccc(F)cc3)CC2)c1=O
inhibition [1]: 23%

O=C(/C=C/c1c(F)cccc1F)N1CCC(NCc2ccc(F)cc2)CC1
inhibition [1]: 0%

O=c1c(/C=C/c2ccccc2Cl)c(N2CCN(Cc3ccsc3)CC2)c1=O
inhibition [1]: 27%

N#Cc1ccccc1/C=C\C(=O)N1CCC(NCc2ccc(F)cc2)C(F)C1 (stereo not drawn)
inhibition [1]: 40%

Cc1cccc(-c2ccc(C(=O)/C=C/c3c(F)cccc3F)cn2)c1C
inhibition [1]: 74%

N#Cc1ccccc1/C=C/C(=O)c1ccc(NC2CCCC2)nc1
inhibition [1]: 84% | Kb [3]: 933 nM | pKb [4]: 5.05 | Activity [5]: 28%

N#Cc1ccccc1/C=C\C(=O)N1CCC(N(Cc2ccc(F)cc2)Cc2ccccn2)C(F)C1 (stereo not drawn)
inhibition [1]: 68% | Kb [3]: 589 nM | pKb [4]: 5.68 | Activity [5]: 53%

N#Cc1ccccc1/C=C/c1c(N2CCN(CC3CCCCC3)CC2)c(=O)c1=O
inhibition [1]: 84% | Kb [3]: 427 nM | pKb [4]: 4

N#Cc1ccccc1/C=C/C(=O)c1ccc(NC2CCCCC2)nc1
inhibition [1]: 53%

O=C(/C=C/c1ccccc1Cl)c1ccc(N2CC=CC2)cn1
inhibition [1]: 13%

N#Cc1ccccc1/C=C/C(=O)c1ccc(N2CC=CC2)cn1
inhibition [1]: 52%

O=C(c1cc2ccccc2[nH]1)N1CCN(Cc2ccccc2)CC1
inhibition [1]: 2%

O=c1c(/C=C/c2ccccc2Cl)c(N2CCN(CC3CCCCC3)CC2)c1=O
inhibition [1]: 41%

O=C(/C=C\c1c(F)cccc1F)N1CCC(NCc2ccc(F)cc2)C(F)C1 (stereo not drawn)
inhibition [1]: 25%

Cc1cccc(-c2ccc(C(=O)/C=C/c3ccccc3Cl)cn2)c1C
inhibition [1]: 32%

O=C(C1=Cc2ccccc2OC1)N1CCN(Cc2ccc(F)cc2)CC1
inhibition [1]: 16%

O=C(/C=C/c1ccccc1Cl)c1ccc(NC2CCCC2)nc1
inhibition [1]: 11%

O=C(/C=C/c1c(F)cccc1F)c1ccc(NC2CCCCC2)nc1
inhibition [1]: 41%

O=C(/C=C/c1c(F)cccc1F)c1ccc(N2CC=CC2)cn1
inhibition [1]: 60%

O=C(/C=C/c1ccccc1Cl)N1CCN(Cc2ccc(F)cc2)CC1
inhibition [1]: 93% | Kb [3]: 380 nM | pKb [4]: 5.52 | Activity [5]: 28%

O=c1c(/C=C/c2ccccc2Cl)c(N2CCN(Cc3ccccc3)CC2)c1=O
inhibition [1]: 85% | pA2 [2]: Active

Source: ChEMBL document CHEMBL1154931, “Exploration of a new series of PAR1 antagonists” (Bioorg Med Chem Lett, 2010)
